Published values gathered from unrelated publications.
Lines come from different studies, so protocols differ.

Structure (SMILES) | tested on | test | test system | conditions | measurement | value
O=C(O)COc1cccc(-c2nc(Nc3ccc4[nH]ncc4c3)c3ccccc3n2)c1 | Organic anion transporter 3 (SLC22A8, Homo sapiens, UniProt Q8TCC7) | transporter uptake, inhibitor, radiometric |  |  | IC50 | 15.9 µM
CC(=O)N(C)[C@H]1CCN(C(=O)c2cnc3c(c2)C[C@](C)(c2ccc(F)cc2)N3)C1 |  |  | male human, plasma | oral, 30 mg, multiple doses, once daily, steady state | AUC(0-t) | 3.63 µM·h
O=C(COc1ccc(Cl)cc1)NC12CC(c3nnc([C@H]4C[C@@H](OC(F)(F)F)C4)o3)(C1)C2 |  |  | human, plasma | oral, 260 mg, multiple doses, once daily, steady state, healthy volunteers | AUC | 296 µM·h
CC(C)C[C@H](NC(=O)[C@H](Cc1ccccc1)NC(=O)c1cnccn1)B(O)O | CHP-212 | cell growth or viability, SRB |  | 4.572 nM | viability | 102%
CC(C)n1c(C2CCNCC2)nc2c([N+](=O)[O-])c(Br)c(Br)cc21 |  |  | human, plasma | oral, 100 mg, patients | AUC(0-t) | 952 ng·h/mL
CC(=O)O[C@H]1C(=O)[C@@]2(C)[C@H]([C@H](OC(=O)c3ccccc3)[C@]3(O)C[C@H](OC(=O)[C@H](O)[C@@H](NC(=O)c4ccccc4)c4ccccc4)C(C)=C1C3(C)C)[C@]1(OC(C)=O)CO[C@@H]1C[C@@H]2O | CHP-212 | cell growth or viability, SRB |  | 1.524 nM | viability | 89.8%
COc1ccc2c(c1)CN(C(=O)CCN1CCC(Cc3ccccc3)CC1)CC[S@@+]2[O-] |  |  | male human, plasma | intravenous, 0.01 mg/kg, healthy volunteers | AUC(0-t) | 45.2 ng·h/mL
COc1ccc(F)cc1C(=O)NCc1ccc(-c2nn([C@@H](C)C(F)(F)F)c(N)c2C(N)=O)cc1 |  |  | male human, plasma | oral, 200 mg, single dose | AUC(0-inf) | 105000 ng·h/mL
CNC(=O)c1cc(Oc2ccc(NC(=O)Nc3ccc(Cl)c(C(F)(F)F)c3)cc2)ccn1 | WISH | cell growth or viability, MTT |  | 3.125 µM, 24 h | viability | 86.2%
NCc1cc2c(cc1F)C(=O)N(C1CCC(=O)NC1=O)C2 (stereo not shown) |  |  | male cynomolgus monkey, plasma | oral, 0.3 mg/kg, 2 h | concentration | 1.07 ng/mL
